Data from ChEMBL document CHEMBL4014267, “Anti-inflammatory and Antiosteoporosis Flavonoids from the Rhizomes of Helminthostachys zeylanica” (J Nat Prod, 2017).
Activity calls are given as the source filed them. No cut-off for these calls is given here.

Assays:
Assay type in all cases: functional, cell-based
BV-2 = assay: Antiinflammatory activity in mouse BV2 cells assessed as inhibition of LPS-induced nitric oxide production after 24 hrs by Griess assay; settings: BV-2, 24 h
Procedure, shortened: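 Murine BV2 microglia were grown in DMEM with 5% FBS and stimulated with LPS (0.5 μg/mL). NO was read as nitrite accumulated in the medium 24 h after stimulation, using Griess reagent.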

RAW264.7 [1] = assay: Antiosteoporotic activity in mouse RAW264.7 cells assessed as inhibition of RANKL-induced osteoclast differentiation after 4 to 5 days by TRAP assay
Procedure, shortened: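 RAW264.7 macrophages were differentiated for 4−5 days in DMEM with 100 ng/mL recombinant murine RANKL, alone or with test agent at 1, 3, 10 or 20 μM. Cells were then fixed and TRAP activity was read with a p-nitrophenylphosphate reaction buffer.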

RAW264.7 [2] = assay: Osteoblastogenic activity in mouse […] cells at 10 uM

`S=C(S)N1CCCC1` [PYRROLIDINE DITHIOCARBAMATE] showed an IC50 (BV-2) of 10.8 µM.

Molecule `CC1=CCCC(C)(C)C1Cc1c(O)cc(/C=C/c2ccc(O)cc2)cc1O` (stereo not drawn) has an IC50 (BV-2) of 6.2 µM.

`CC1=CCCC(C)(C)C1Cc1c(O)c(O)cc2oc3c(=O)c4c(O)cc(O)cc4oc3c12` (stereo not drawn) [UGONIN M] was tested, and the IC50 (BV-2) was 10.1 µM, the IC50 (RAW264.7 [1]) was 2.5 µM and the Activity (RAW264.7 [2]) was “inactive”.

With `CC1(C)CCC[C@]2(C)Oc3c(c(O)cc4oc(-c5ccc(O)c(O)c5)cc(=O)c34)C[C@H]12` the IC50 (BV-2) was 19.7 µM, the IC50 (RAW264.7 [1]) was 4.6 µM and the Activity (RAW264.7 [2]) was “inactive”.

With `C=C1CCCC(C)(C)[C@H]1Cc1c(O)cc2oc(-c3ccc(O)c(O)c3)cc(=O)c2c1O` the IC50 (BV-2) was 6.5 µM.

Molecule `O=c1c(-c2ccc(O)cc2)coc2cc(O)cc(O)c12` [GENISTEIN] has an IC50 (RAW264.7 [1]) of 11.4 µM.

`C=C1CCCC(C)(C)[C@H]1Cc1c(OC)cc2oc(-c3ccc(O)c(O)c3)cc(=O)c2c1O` was tested, and the IC50 (BV-2) was 8.1 µM, the IC50 (RAW264.7 [1]) was 1.8 µM and the Activity (RAW264.7 [2]) was “Active”.

With `C=C1CCCC(C)(C)[C@H]1Cc1c(OC)cc2oc(-c3ccc(O)c(O)c3)c(OC)c(=O)c2c1O` the IC50 (BV-2) was 6.7 µM, the IC50 (RAW264.7 [1]) was 3.2 µM and the Activity (RAW264.7 [2]) was “inactive”.

`CC1(C)CCC[C@@]2(C)Oc3c(c(O)cc4oc(-c5ccc(O)c(O)c5)cc(=O)c34)C[C@H]12` was tested, and the IC50 (BV-2) was 24.1 µM, the IC50 (RAW264.7 [1]) was over 10 µM and the Activity (RAW264.7 [2]) was “inactive”.

For `CC1(C)CCC[C@]2(C)Oc3c(O)cc4oc5c(=O)c6c(O)cc(O)cc6oc5c4c3C[C@H]12`, the IC50 (BV-2) was 7 µM, the IC50 (RAW264.7 [1]) was 3.5 µM and the Activity (RAW264.7 [2]) was “inactive”.

`CC1(C)CC=C[C@]2(C)Oc3c(O)cc4oc5c(=O)c6c(O)cc(O)cc6oc5c4c3C[C@H]12` [UGONIN O] was tested, and the IC50 (BV-2) was 7.7 µM, the IC50 (RAW264.7 [1]) was 3.3 µM and the Activity (RAW264.7 [2]) was “inactive”.

For `CC1=CCCC(C)(C)C12Cc1c(c(O)cc3oc4c(=O)c5c(O)cc(O)cc5oc4c13)O2` (stereo not drawn), the IC50 (BV-2) was 18 µM, the IC50 (RAW264.7 [1]) was 4.5 µM and the Activity (RAW264.7 [2]) was “inactive”.
